Laboratory results published in ChEMBL document CHEMBL2396514, “Optimization of novel nipecotic bis(amide) inhibitors of the Rho/MKL1/SRF transcriptional pathway as potential anti-metastasis agents” (Bioorg Med Chem Lett, 2013).
Converted amounts (≈) assume the structure as drawn.

Legend:
PC-3 [1] = experiment: Antimetastatic activity against human PC3 cells after 24 hrs by scratch wound assay; type: functional, cell-based; settings: PC-3, 24 h
In short: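 PC-3 cells (5.0×10^5) were grown to confluence in DMEM with 10% FBS and scratched after 24 h. Medium was switched to DMEM with 0.5% FBS containing compound at various concentrations or 0.1% DMSO. Wounds were imaged at 0 h, then fixed (10% formalin) and crystal-violet stained at 24 h. Migration = initial minus 24 h wound area, normalized to DMSO. IC50 was taken from dose-response curves.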

[2] = Kinetic solubility of the compound; type: physicochemical; settings: read-out: Kinetic_solubility
PC-3 [3] = experiment: Antimetastatic activity against human PC3 cells at 10 uM after 24 hrs by scratch wound assay; type: functional; settings: PC-3, 24 h
In short: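 Confluent PC-3 monolayers (5.0×10^5 cells plated, DMEM with 10% FBS) were scratched 24 h after plating. Cells were then exposed to compound at 10 μM, or 0.1% DMSO, in DMEM with 0.5% FBS. Wounds were imaged at 0 h and after 24 h (formalin-fixed, crystal violet-stained). Wound-area closure was quantified and expressed as percent inhibition relative to DMSO control.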

[4] = Cytotoxicity against human PC3 cells at 100 uM by WST1 assay; type: cell-based, PC-3; settings: read-out: INH
In short: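 Read-out was inhibition of mitochondrial WST-1 reduction in PC-3 cells transiently transfected with an SRE.L luciferase reporter. Compound was tested at 100 μM. Values are the mean of n = 3 independent experiments.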

[5] = Cytotoxicity against human SK-MEL-147 cells by WST1 assay; type: cell-based
In short: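 WST-1 reduction was measured in SK-Mel-147 melanoma cells transiently transfected for the RhoC-SRE.L luciferase reporter assay.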

Mus musculus [6] = experiment: Toxicity in mouse assessed as organism survival at 10 to 100 mg/kg/day, ip after 5 days; type: organism-based; design: route intraperitoneal; settings: in vivo, 120 h
In short: (§1)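 5-day tolerability study in mice, doses of 10, 20, 50 and 100 mg/kg/day given intraperitoneally, 3 mice per dose. Animals sacrificed on day 8, then body weight recorded, blood collected, and internal organs dissected, weighed and examined for abnormalities. Behaviour observed and survival tracked over the dosing period.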

Mus musculus [7] = experiment: Toxicity in mouse assessed as increase in liver weight at 10 to 100 mg/kg/day, ip administered for 5 days measured on day 8; type: organism-based; design: route intraperitoneal; settings: in vivo, 120 h; in short: as §1

| Structure (SMILES) | inhibition at 10 µM (PC-3 [3]) | cytotoxicity at 100 µM [4] | also measured |
| --- | --- | --- | --- |
| O=C(Nc1ccc(Cl)cc1)C1CCCN(C(=O)c2cccc(-c3cccs3)c2)C1 (centres undefined) | 70% | 4% | IC50 (PC-3 [1]): […]; solubility kinetic [2]: 1.36 µg/mL (≈ 3.2 µM) |
| O=C(Nc1ccc(Cl)cc1)C1CCCN(C(=O)c2ccc(-c3ccco3)cc2)C1 (centres undefined) |  | 6% |  |
| O=C(Nc1cccc(OCc2ccccn2)c1)C1CCCN(C(=O)c2cc(C(F)(F)F)cc(C(F)(F)F)c2)C1 (centres undefined) |  | 15% |  |
| O=C(Nc1ccc(Cl)nc1)C1CCCN(C(=O)c2cc(C(F)(F)F)cc(C(F)(F)F)c2)C1 (centres undefined) |  | 25% |  |
| O=C(Nc1ccc(Cl)cc1)C1CCCN(C(=O)c2cccc(-c3ccco3)c2)C1 (centres undefined) | 70% |  | Activity [5]: Non-toxic; Activity (Mus musculus [6]): Non-toxic; Activity (Mus musculus [7]): Toxic; IC50 (PC-3 [1]): 4.2 µM; solubility kinetic [2]: 3.09 µg/mL (≈ 7.56 µM) |
| O=C(Nc1ccc(Cl)cc1)C1CCCN(C(=O)c2cccc(-c3nccs3)c2)C1 (centres undefined) |  | 32% |  |
| Cc1nc(-c2cccc(C(=O)N3CCCC(C(=O)Nc4ccc(Cl)cc4)C3)c2)cs1 (centres undefined) |  | 1% |  |
| CS(=O)(=O)Nc1cccc(C(=O)N2CCCC(C(=O)Nc3ccc(Cl)cc3)C2)c1 (centres undefined) |  | 3% |  |
| CS(=O)(=O)c1cccc(C(=O)N2CCCC(C(=O)Nc3ccc(Cl)cc3)C2)c1 (centres undefined) |  | 2% |  |
| CC(=O)Nc1cccc(C(=O)N2CCCC(C(=O)Nc3ccc(Cl)cc3)C2)c1 (centres undefined) |  | 4% |  |
| O=C(Nc1cccc(Oc2ccccc2)c1)C1CCCN(C(=O)c2cc(C(F)(F)F)cc(C(F)(F)F)c2)C1 (centres undefined) | < 30% | 1% | solubility kinetic [2]: 3.22 µg/mL (≈ 6 µM) |
| O=C(Nc1cccc(Cc2ccccc2)c1)C1CCCN(C(=O)c2cc(C(F)(F)F)cc(C(F)(F)F)c2)C1 (centres undefined) | < 30% |  | solubility kinetic [2]: 1.89 µg/mL (≈ 3.54 µM) |
| O=C(Nc1cccc(OCCc2ccccn2)c1)C1CCCN(C(=O)c2cc(C(F)(F)F)cc(C(F)(F)F)c2)C1 (centres undefined) | < 30% | 5% |  |
| O=C(Nc1cccc(S(=O)(=O)N2CCCC2)c1)C1CCCN(C(=O)c2cc(C(F)(F)F)cc(C(F)(F)F)c2)C1 (centres undefined) | < 30% |  |  |
| Cc1nc(-c2cccc(NC(=O)C3CCCN(C(=O)c4cc(C(F)(F)F)cc(C(F)(F)F)c4)C3)c2)cs1 (centres undefined) | 42% | 1% |  |
| C=Cc1cccc(NC(=O)C2CCCN(C(=O)c3cc(C(F)(F)F)cc(C(F)(F)F)c3)C2)c1 (centres undefined) |  | 1% |  |
| O=C(Nc1cccc(-c2cnco2)c1)C1CCCN(C(=O)c2cc(C(F)(F)F)cc(C(F)(F)F)c2)C1 (centres undefined) |  | 9% |  |
| O=C(Nc1cccc([N+](=O)[O-])c1)C1CCCN(C(=O)c2cc(C(F)(F)F)cc(C(F)(F)F)c2)C1 (centres undefined) |  | 9% |  |
| O=C(Nc1cccc(CN2CCCC2)c1)C1CCCN(C(=O)c2cc(C(F)(F)F)cc(C(F)(F)F)c2)C1 (centres undefined) |  | 51% |  |
| O=C(Nc1ccc(Cl)cc1)C1CCCN(C(=O)c2cc(C(F)(F)F)cc(C(F)(F)F)c2)C1 (centres undefined) | 22% | 14% | IC50 (PC-3 [1]): 17 µM; solubility kinetic [2]: 4.5 µg/mL (≈ 9.4 µM) |
| O=C(CCNC(=O)c1cc(C(F)(F)F)cc(C(F)(F)F)c1)Nc1ccc(Cl)cc1 | < 10% |  | solubility kinetic [2]: 2.21 µg/mL (≈ 5.04 µM) |
| C[C@@H](N)[C@H]1CC[C@H](C(=O)Nc2ccncc2)CC1 [Y-27632] |  |  | IC50 (PC-3 [1]): 28 µM |
